# How the values were obtained:
# SK-OV-3 = assay: Growth inhibition of human SKOV3 cells assessed as cell growth at 10^-5 M after 48 hrs by sulforhodamine B assay; type: functional; details: SK-OV-3, 48 h, read-out: Activity
# In short: (§1)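 NCI 60-cell-line primary one-dose screen. Cells were exposed to a single 10^-5 M concentration for 48 h. The end point was sulforhodamine B protein staining, read spectrophotometrically. Results are reported as percent growth of treated cells relative to untreated control cells.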
# UACC-62 = assay: Growth inhibition of human UACC62 cells assessed as cell growth at 10^-5 M after 48 hrs by sulforhodamine B assay; type: functional; details: UACC-62, 48 h, read-out: Activity
# In short: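 NCI primary one-dose screen: single concentration of 10^-5 M added to culture, 48 h incubation, SRB protein-dye endpoint. Percent growth of treated cells measured spectrophotometrically against untreated controls.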
# HL-60(TB) = assay: Growth inhibition of human HL-60(TB) cells after 48 hrs by sulforhodamine B assay; type: functional; details: HL-60, 48 h; for CC50: read-out: LC50 (the source's name)
# In short: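 NCI 60-panel five-dose screen: cells exposed continuously for 48 h to 10-fold dilutions from 10^-4 to 10^-8 M; SRB protein staining read spectrophotometrically. Percent growth from time-zero, untreated-control and treated absorbances; GI50 is the concentration giving 50% lower net protein increase than control.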
# A549 = assay: Growth inhibition of human A549/ATCC cells after 48 hrs by sulforhodamine B assay; type: functional; details: A549, 48 h
# In short: (§2)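 NCI 60-panel five-dose test at 10-fold dilutions, 10^-4 to 10^-8 M, with 48 h continuous exposure and SRB protein read-out. Percent growth derived from time-zero, untreated-control and treated absorbances. GI50 is the concentration where [(Ti-Tz)/(C-Tz)]×100 = 50. TGI is taken at Ti = Tz. LC50 is taken at [(Ti-Tz)/Tz]×100 = -50.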
# [1] = target: T1, DNA topoisomerase 1 (Homo sapiens) (UniProt P11387); assay: Inhibition of human recombinant topoisomerase 1-mediated relaxation of supercoiled pBR322 DNA at 100 uM after 30 mins by agarose gel electrophoresis relative to control
# T1 sequence (whole entry): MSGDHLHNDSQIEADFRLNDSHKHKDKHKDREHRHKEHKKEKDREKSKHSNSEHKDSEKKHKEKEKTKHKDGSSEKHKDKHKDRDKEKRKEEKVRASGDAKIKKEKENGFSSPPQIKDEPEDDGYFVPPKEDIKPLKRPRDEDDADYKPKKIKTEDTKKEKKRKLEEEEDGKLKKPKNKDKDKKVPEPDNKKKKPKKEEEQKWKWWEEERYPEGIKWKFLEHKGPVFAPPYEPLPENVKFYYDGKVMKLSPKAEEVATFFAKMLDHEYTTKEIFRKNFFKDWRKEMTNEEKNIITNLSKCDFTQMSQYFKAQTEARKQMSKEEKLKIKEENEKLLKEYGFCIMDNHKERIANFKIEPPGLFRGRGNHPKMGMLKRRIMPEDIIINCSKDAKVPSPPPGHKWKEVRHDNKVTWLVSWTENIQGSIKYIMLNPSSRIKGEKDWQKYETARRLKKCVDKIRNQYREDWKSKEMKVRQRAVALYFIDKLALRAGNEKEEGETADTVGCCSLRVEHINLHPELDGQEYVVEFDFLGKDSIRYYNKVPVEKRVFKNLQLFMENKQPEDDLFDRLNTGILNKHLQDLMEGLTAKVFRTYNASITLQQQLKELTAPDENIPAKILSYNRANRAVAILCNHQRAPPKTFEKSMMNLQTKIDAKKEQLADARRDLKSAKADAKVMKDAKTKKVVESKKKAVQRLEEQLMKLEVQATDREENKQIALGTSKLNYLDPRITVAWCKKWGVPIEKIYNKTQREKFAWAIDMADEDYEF
# In short: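 Recombinant human topo I (0.4 units) with 100 ng supercoiled pBR322, 37 °C for 30 min in Tris-HCl pH 7.9, 150 mM NaCl, 0.1% BSA, 1 mM spermidine, 5% glycerol. Compounds came from 20 mM DMSO stocks, with matched DMSO in the enzyme-only control. Stopped with sarcosyl; 1% agarose/TAE gel, ethidium stain, UV densitometry. Camptothecin was the positive control.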
# LOX IMVI = assay: Growth inhibition of human LOXIMVI cells assessed as cell growth at 10^-5 M after 48 hrs by sulforhodamine B assay; type: functional; details: read-out: Activity
# In short: (§3)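 NCI 60-cell-line primary screen. Single concentration of 10^-5 M, 48 h incubation. End point by sulforhodamine B protein staining read spectrophotometrically. Reported as percent growth of treated cells relative to untreated control cells.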
# K562 = assay: Growth inhibition of human K562 cells after 48 hrs by sulforhodamine B assay; type: functional; details: K562, 48 h; in short: as §2
# MDA-MB-468 [2] = assay: Growth inhibition of human MDA-MB-468 cells assessed as cell growth at 10^-5 M after 48 hrs by sulforhodamine B assay; type: functional; details: MDA-MB-468, 48 h, read-out: Activity; in short: as §1
# A498 [3] = assay: Growth inhibition of human A498 cells assessed as cell growth at 10^-5 M after 48 hrs by sulforhodamine B assay; type: functional; details: A498, 48 h, read-out: Activity; in short: as §3
# MDA-MB-468 [4] = assay: Growth inhibition of human MDA-MB-468 cells after 48 hrs by sulforhodamine B assay; type: functional; details: MDA-MB-468, 48 h
# In short: (§4)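 NCI five-dose screen on the full 60-cell-line panel. Cells were given 10-fold dilutions from 10^-4 to 10^-8 M with continuous 48 h exposure, and growth was read by SRB staining. Percent growth was taken from time-zero, control and treated absorbances. GI50, TGI and LC50 were then derived, the GI50 being the concentration that gives a 50% lower net protein increase than control.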
# 786-0 = assay: Growth inhibition of human 786-0 cells after 48 hrs by sulforhodamine B assay; type: functional; details: 786-0, 48 h; in short: as §2
# HCT-116 = assay: Growth inhibition of human HCT116 cells after 48 hrs by sulforhodamine B assay; type: functional; details: HCT-116, 48 h; in short: as §2
# SF-268 = assay: Growth inhibition of human SF268 cells assessed as cell growth at 10^-5 M after 48 hrs by sulforhodamine B assay; type: functional; details: SF-268, 48 h, read-out: Activity; in short: as §1
# MCF7 = assay: Growth inhibition of human MCF7 cells after 48 hrs by sulforhodamine B assay; type: functional; details: MCF7, 48 h; in short: as §2
# CCRF-CEM = assay: Growth inhibition of human CCRF-CEM cells after 48 hrs by sulforhodamine B assay; type: functional; in short: as §2
# A498 [5] = assay: Growth inhibition of human A498 cells after 48 hrs by sulforhodamine B assay; type: functional; details: A498, 48 h; in short: as §2
# NCI-H322M = assay: Growth inhibition of human NCI-H322M cells after 48 hrs by sulforhodamine B assay; type: functional; details: for CC50: read-out: LC50 (the source's name); in short: as §4
Compound,growth at 10 µM (SK-OV-3) [%],growth at 10 µM (UACC-62) [%],GI50 (HL-60(TB)) [µM],TGI (HL-60(TB)) [µM],CC50 (HL-60(TB)) [µM],GI50 (A549) [µM],LC50 (concentration giving 50% net cell kill) (A549) [µM],inhibition [1] [%],growth at 10 µM (LOX IMVI) [%],GI50 (K562) [µM],LC50 (concentration giving 50% net cell kill) (K562) [µM],TGI (K562) [µM],growth at 10 µM (MDA-MB-468 [2]) [%],growth at 10 µM (A498 [3]) [%],GI50 (MDA-MB-468 [4]) [µM],LC50 (concentration killing 50% of starting cells) (MDA-MB-468 [4]) [µM],TGI (MDA-MB-468 [4]) [µM],GI50 (786-0) [µM],LC50 (786-0) [µM],TGI (786-0) [µM],also measured
O=C(CN1CCN(c2cc3c(cc2F)c(=O)c(C(=O)O)cn3C2CC2)CC1)Nc1ccc(C(=O)/C=C/c2ccccc2)cc1,93.6,35.5,9.44,> 100,> 100,2.41,> 100,57.2,5.67,3.07,> 100,> 100,33.8,57.7,2.45,> 100,23.2,4.5,> 100,> 100,GI50 (HCT-116): 0.66 µM; LC50 (HCT-116): 9.55 µM; TGI (HCT-116): 2.68 µM; growth at 10 µM (SF-268): 37%; GI50 (MCF7): 3.52 µM; LC50 (50% net cell kill) (MCF7): > 100 µM; TGI (MCF7): > 100 µM; GI50 (CCRF-CEM): 4.09 µM; LC50 (concentration giving 50% net cell kill) (CCRF-CEM): > 100 µM; TGI (CCRF-CEM): > 100 µM; GI50 (A498 [5]): 1.28 µM; LC50 (concentration killing 50% of starting cells) (A498 [5]): > 100 µM; TGI (A498 [5]): 7.37 µM; GI50 (NCI-H322M): 4.04 µM; TGI (NCI-H322M): 58.7 µM; CC50 (NCI-H322M): > 100 µM
COc1cc(/C=C/C(=O)c2ccc(NC(=O)CN3CCN(c4cc5c(cc4F)c(=O)c(C(=O)O)cn5C4CC4)CC3)cc2)cc(OC)c1OC,33.3,-23.5,1.11,> 100,> 100,0.37,> 100,67.4,-54.7,0.27,> 100,> 100,-1.82,-43.8,0.33,40.7,1.78,0.6,7.7,2.38,TGI (A549): 2.14 µM; GI50 (HCT-116): 0.23 µM; TGI (HCT-116): 0.69 µM; growth at 10 µM (SF-268): -1.11%; GI50 (MCF7): 0.47 µM; LC50 (50% net cell kill) (MCF7): > 100 µM; TGI (MCF7): > 100 µM; GI50 (CCRF-CEM): 0.32 µM; LC50 (concentration giving 50% net cell kill) (CCRF-CEM): > 100 µM; GI50 (A498 [5]): 0.36 µM; LC50 (concentration killing 50% of starting cells) (A498 [5]): 5.47 µM; TGI (A498 [5]): 1.8 µM; GI50 (NCI-H322M): 0.29 µM; TGI (NCI-H322M): 2.3 µM; CC50 (NCI-H322M): > 100 µM

# From ChEMBL document CHEMBL2434966, “Novel N-4-piperazinyl-ciprofloxacin-chalcone hybrids: synthesis, physicochemical properties, anticancer and topoisomerase I and II inhibitory activity” (Eur J Med Chem, 2013)
